SIRT5 block = blocks human SIRT5 desuccinylation of peptide | Purified SirT5, succinyl-peptide AMC, trypsin-coupled fluorescence | Q9NXA8 | AID 652115 | inhibition, % at 15 µM | 330,000 tested, 1.1% active; in the data active = inhibition above about 15%; inconclusive = no clear call, values can overlap the other calls
Target sequence (Q9NXA8 whole entry, looked up): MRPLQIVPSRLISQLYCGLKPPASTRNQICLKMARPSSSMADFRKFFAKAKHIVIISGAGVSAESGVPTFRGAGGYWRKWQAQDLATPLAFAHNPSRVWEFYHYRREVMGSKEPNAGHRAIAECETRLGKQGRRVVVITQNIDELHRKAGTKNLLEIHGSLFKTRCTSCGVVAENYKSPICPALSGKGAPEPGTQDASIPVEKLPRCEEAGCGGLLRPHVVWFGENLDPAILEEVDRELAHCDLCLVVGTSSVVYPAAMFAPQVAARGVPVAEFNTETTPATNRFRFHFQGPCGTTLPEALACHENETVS
Statin myotox sup = suppression of simvastatin myotoxicity; C2C12 myotubes + simvastatin, ATP luminescence, 48 h; scaled: DMSO 0, geranylgeraniol control 100; rescue of ATP level, % at 7.49 µM; 330,000 tested, 0.78% active;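 active = mean ATP rescue above about 67%, or every replicate alone reaching that limit, limit read from the data, passing the limit was not always enough; inconclusive = no clear call, values can overlap the other calls; inactive = mean under the limit and some replicate under it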;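 note: myotubes were challenged with 10 µM simvastatin during compound exposure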
S100A4 inh HTS = blocks human S100A4 binding to myosin IIA peptide; P26447; S100A4/TAMRA-MyoIIA peptide fluorescence polarization; inhibition, % at 10.7 µM; 360,000 tested, 0.14% active; AID 652163;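 active = mean inhibition of at least 70% across replicates, with every replicate also reaching that level; inconclusive = mean inhibition reaches 70% but some replicates fall short; inactive = mean inhibition below 70%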
Target sequence (P26447 whole entry, looked up): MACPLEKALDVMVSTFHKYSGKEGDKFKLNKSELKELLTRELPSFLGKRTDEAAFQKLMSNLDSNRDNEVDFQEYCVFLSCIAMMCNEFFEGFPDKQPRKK
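System – human S100A4 monomer protein, biochemical binding assay · Buffer or medium – Calcium-containing HEPES buffer, pH 7.2 · Timing – 5 min between mix addition and reading · Also added – TAMRA-labelled myosin IIA heavy-chain peptide probe, 5 nM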
PGC1a acetyl inh = lowers PGC1a acetylation signal in U2OS cells; AlphaScreen anti-acetyl-lysine; with virally co-expressed GCN5 acetyltransferase; inhibition, % at 15.6 µM; 350,000 tested, 0.17% active;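 active = every replicate shows inhibition of at least 40%; inconclusive = mean inhibition at least 40% but some replicate below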
DENV2 CPE = inhibitors of DENV2 cytopathic effect. CPE inhibition, % at 9.99 µM. 350,000 tested, 1.7% active. DENV2-infected cells, cytopathic effect rescue, plate reader; in the data active = CPE inhibition above about 20%, passing the limit was not always enough; inconclusive = no clear call, values can overlap the other calls; tested in BHK-21 cells
Of the large screens only hits and unclear results are named; the others gave an inactive call; ! = not active in a repeat. Compounds with a hit are over-represented: about 2.9% of the library has one in this group of screens.

Cc1cccc(NC(=O)c2nc[nH]c2C(=O)NC[C@H](C)O)c1	SIRT5 block 27
Cc1ccccc1-c1ccc([C@H]2[C@@H](CO)N3CCCCN(C(=O)Nc4cccc(F)c4)C[C@H]23)cc1	DENV2 CPE 45
O=C(O)c1cccc2cccc(-c3c4ccc(=O)c(O)c-4oc4c(O)c(O)ccc34)c12	SIRT5 block 37 (no result: Statin myotox sup, PGC1a acetyl inh)
CN(Cc1cc(Cl)cc(Cl)c1)CC(C(=O)c1ccccc1)c1ccccc1 (centres undefined)	none
COc1ccccc1NC(=O)N[C@@H]1C=C[C@H](CC(=O)N[C@@H](C)c2ccccc2)O[C@H]1CO	DENV2 CPE 66
C[C@@H](C(=O)NCCc1ccccc1F)N1C(=O)N2CCc3c([nH]c4ccccc34)[C@@]2(C)C1=O	none (no result: SIRT5 block)
C[C@H](CO)N1C[C@H](C)[C@@H](CN(C)C(=O)Nc2ccc3c(c2)OCO3)Oc2ccc(NC(=O)Cn3cnnn3)cc2CC1=O	DENV2 CPE 24.0
O=C(C[C@H]1C[C@@H]2c3cc(NC(=O)Nc4ccccc4F)ccc3O[C@@H]2[C@@H](CO)O1)NCC1CC1	none
Cc1cc(C)c2nc(N3C(=O)C(O)=C(C(=O)c4ccco4)C3c3ccc(O)cc3)sc2c1 (centres undefined)	SIRT5 block 17
Cc1noc(C)c1S(=O)(=O)N(C)C[C@@H]1OCCCC[C@H](C)Oc2ccc(NC(=O)NC(C)C)cc2C(=O)N([C@@H](C)CO)C[C@H]1C	none (no result: Statin myotox sup)
COc1ccc(-c2ccc(=O)[nH]n2)cc1	none
O=C(OCc1cn([C@H]2CN(C(=O)C3CCCCC3)[C@@H](c3ccccc3)C[C@@H]2O)nn1)c1ccccc1	DENV2 CPE 25
C=CC[C@@H](CC(=O)N(CCO)Cc1ccccc1)C(=O)N[C@H](COC(=O)[C@@H](CC=C)CC(=O)OC(C)(C)C)Cc1c[nH]c2ccccc12	none (no result: SIRT5 block)
C/C(CC(=O)Nc1ccc(Cl)c(Cl)c1)=N\NC(=O)Cc1ccccc1	DENV2 CPE 51 (no result: Statin myotox sup, PGC1a acetyl inh)
NCC[C@H]1CC[C@H](NC(=O)Nc2ccc(F)cc2)[C@@H](CO)O1	none
COc1ccc(S(=O)(=O)N2C[C@H](O)COC[C@@H]3O[C@H](CC(=O)NCCCN4CCOCC4)CC[C@H]32)cc1	none
Nc1ccc(C(=O)Nc2ccc3cc(S(=O)(=O)O)ccc3c2)cc1	Statin myotox sup 93
Cc1ccc(-c2[nH][nH]c(=O)c(=O)c2N=Nc2ccccc2)cc1	Statin myotox sup 211.3
CC(Oc1ccccc1)C(=O)Nc1nnc(C2CCCCC2)s1 (centres undefined)	SIRT5 block 22.0 (no result: Statin myotox sup, PGC1a acetyl inh)
Fc1ccc(N2CCN(C3CCC(c4ccccc4)CC3)CC2)cc1 (centres undefined)	none
C[C@H](CO)N1C[C@H](C)[C@H](CN(C)S(C)(=O)=O)Oc2ccc(NC(=O)Nc3ccccc3)cc2C1=O	none
CO[C@H]1CN(C)C(=O)c2ccc(NS(C)(=O)=O)cc2OC[C@@H](C)N(CCC(F)(F)F)C[C@H]1C	none
C[C@H]1CN([C@@H](C)CO)C(=O)c2cc(-c3cccnc3)cnc2O[C@@H]1CN(C)C(=O)C1CCC1	none
OCCNCc1cccc(-c2ccccc2)c1O	Statin myotox sup 100
CO[C@@H]1CN(C)C(=O)c2cc(NC(=O)C3CCC3)ccc2OC[C@@H](C)N(Cc2ccncc2)C[C@@H]1C	DENV2 CPE 41.2
Cc1noc(C)c1NC(=O)Nc1ccc2c(c1)C(=O)N([C@@H](C)CO)C[C@@H](C)[C@@H](CN(C)C(=O)Nc1c(C)noc1C)OCCCC[C@@H](C)O2	none (no result: Statin myotox sup)
O=C(C[C@H]1C=C[C@@H](NC(=O)C2CCC2)[C@@H](CO)O1)NCC1CC1	DENV2 CPE 58
CSC1=NSC2=NC(=O)/C(=C/c3coc4ccc(O)cc4c3=O)C(=N)N12	SIRT5 block 20.7 (no result: DENV2 CPE)
COc1ccc(-c2cnc3c(c2)C(=O)N([C@H](C)CO)C[C@@H](C)[C@H](CN(C)Cc2ccc(C(=O)O)cc2)O3)cc1	DENV2 CPE inconclusive
COc1ccc2c3c([nH]c2c1)[C@H](CO)N(C(=O)c1ccccc1)CC31CN(Cc2cccnc2)C1	none (no result: Statin myotox sup, PGC1a acetyl inh)
O=C(CCCN1C(=O)C(=Cc2ccc3c(c2)OCO3)SC1=S)Nc1ccc(C(=O)O)c(O)c1	SIRT5 block 34
COc1cccc(NC(=O)Nc2ccc3c(c2)C(=O)N(C)C[C@H](OC)[C@@H](C)CN(CC2CC2)[C@@H](C)CO3)c1	DENV2 CPE 22 (no result: Statin myotox sup)
C[C@H](CO)N1C[C@H](C)[C@@H](CN(C)C(=O)Nc2ccc3c(c2)OCO3)Oc2c(NC(=O)CCCCCC(=O)Nc3ccccc3N)cccc2C1=O	none (no result: SIRT5 block)
C[C@H]1CN([C@@H](C)CO)S(=O)(=O)c2ccc(C#CC3CCCCC3)cc2O[C@@H]1CN(C)Cc1cccnc1	SIRT5 block 18, PGC1a acetyl inh 64
Cc1noc(C)c1NC(=O)N(C)C[C@H]1OCCCC[C@H](C)Oc2ccc(NS(=O)(=O)c3c(C)noc3C)cc2C(=O)N([C@H](C)CO)C[C@@H]1C	DENV2 CPE 34
CO[C@H]1CN(C)C(=O)c2ccc(NC(C)=O)cc2OC[C@H](C)N(C(=O)c2cccnc2)C[C@H]1C	none
CC(C)C#Cc1cnc2c(c1)C(=O)N([C@@H](C)CO)C[C@@H](C)[C@H](CN(C)C(=O)c1cnccn1)O2	none
C[C@H](CO)N1C[C@H](C)[C@H](CN(C)C(=O)c2ccccn2)Oc2ncc(C3=CCCCC3)cc2C1=O	DENV2 CPE 62.1
O=C(CSc1ccccn1)N/N=C/c1cccc([N+](=O)[O-])c1	DENV2 CPE 46.4
O=C(c1cccnc1)C1CCCN(Cc2nc(Cc3ccccc3F)no2)C1 (centres undefined)	none (no result: PGC1a acetyl inh)
Cc1ccc(S(=O)(=O)Nc2cccc3c2O[C@@H](CN(C)C(=O)Nc2ccccc2)[C@@H](C)CN([C@@H](C)CO)C3=O)cc1	none
COc1ccc(NC(=O)Nc2ccc3c(c2)C(=O)N([C@H](C)CO)C[C@H](C)[C@@H](CN(C)S(=O)(=O)c2ccccc2)OCCCC[C@@H](C)O3)cc1	none (no result: Statin myotox sup)
C[C@@H]1CCCCO[C@@H](CN(C)S(C)(=O)=O)[C@H](C)CN([C@@H](C)CO)C(=O)c2cc(NC(=O)Nc3ccc(C(F)(F)F)cc3)ccc2O1	DENV2 CPE 57 (no result: Statin myotox sup)
CCOc1ccc2nc(NC(=O)CS(=O)(=O)c3ccc(C)cc3)sc2c1	SIRT5 block 32 (no result: DENV2 CPE)
CO[C@H]1CN(C)C(=O)c2cc(NC(=O)Cc3ccccc3)ccc2OC[C@H](C)N(C(=O)c2ccccc2F)C[C@@H]1C	none
C[C@@H]1CN([C@H](C)CO)C(=O)c2cccc(NC(=O)Nc3ccc(F)cc3)c2O[C@H]1CN(C)Cc1ccccc1	Statin myotox sup 72
Cc1ccc(CNC(=O)CSCc2ccccc2)cc1	none
O=C(CSc1nnc(-c2ccncc2)o1)Nc1cc(Cl)ccc1C(=O)O	DENV2 CPE 39 (no result: SIRT5 block)
Cc1nnsc1NC(=O)OCc1ccccc1Cl	none (no result: SIRT5 block, S100A4 inh HTS, DENV2 CPE)
CC(C)NC(=O)N(C)C[C@@H]1Oc2ncc(-c3ccccc3F)cc2C(=O)N([C@@H](C)CO)C[C@H]1C	DENV2 CPE 23
CCC(C)N1C(=O)N(C)C2NC(=O)NC21 (centres undefined)	SIRT5 block 25 (no result: Statin myotox sup, PGC1a acetyl inh)
C[C@@H]1CN([C@H](C)CO)C(=O)c2cc(NS(=O)(=O)c3ccccc3)ccc2O[C@@H](C)CCCCO[C@@H]1CN(C)C(=O)NC1CCCCC1	DENV2 CPE 75 (no result: Statin myotox sup)
